Here are results for four compounds from ChEMBL document CHEMBL4808162, “Constraining the Side Chain of C-Terminal Amino Acids in Apelin-13 Greatly Increases Affinity, Modulates Signaling, and Improves the Pharmacokinetic Profile” (J Med Chem, 2021).

The source made the active and inactive calls. The rule behind the calls is not given here. Peptide text beside a SMILES is read from it.

In series [1] the target is T1, Apelin receptor (Homo sapiens, UniProt P35414).
T1 sequence (P35414 whole entry): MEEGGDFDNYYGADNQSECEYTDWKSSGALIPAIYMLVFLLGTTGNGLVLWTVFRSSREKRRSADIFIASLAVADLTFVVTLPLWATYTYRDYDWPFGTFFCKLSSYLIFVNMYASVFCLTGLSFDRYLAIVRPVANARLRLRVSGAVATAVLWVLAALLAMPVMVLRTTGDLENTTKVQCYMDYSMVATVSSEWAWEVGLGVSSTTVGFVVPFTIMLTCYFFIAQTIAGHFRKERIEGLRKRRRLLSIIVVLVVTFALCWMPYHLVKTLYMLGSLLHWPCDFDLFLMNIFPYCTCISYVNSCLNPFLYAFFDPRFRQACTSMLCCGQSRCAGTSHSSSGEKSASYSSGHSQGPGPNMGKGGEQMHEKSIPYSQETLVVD
Briefly: Agonist activity at human APJ receptor expressed in HEK293T cells co-expressing Galphai1 RlucII assessed as dissociation of Galphai1 from Gbetta/gamma subunit measured using coelenterazine luciferase substrate incubated for 5 mins by BRET assay. The class given is functional, cell-based, HEK293. On the technique in general: In BRET a luciferase serves as donor, and the signal depends on an acceptor being close.

Series [2] can be described thus: Half life in Sprague-Dawley rat plasma at 3 mg/kg, iv bolus injection measured up to 240 mins by LC-MS/MS analysis. The class given is ADME, organism-based. The essentials: (§1)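 Male Sprague-Dawley rats (250−300 g, 8−10 weeks), jugular vein catheter placed 24 h before dosing, n = 3. Single i.v. bolus in 0.9% saline at 3 mg/kg. Blood drawn at 5, 10, 30, 60, 120, 240 min into K2-EDTA tubes. Plasma cleaned by acetonitrile precipitation and HLB, then quantified by LC-MS/MS.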

Series [3] addresses T1, Apelin receptor. Briefly: Agonist activity at human APJ receptor expressed in HEK293T cells co-expressing PDZ-Rho-Gef-RLucll and rGFP-CAAX assessed as induction of recruitment of Galpha12 to cell membrane using coelenterazine luciferase substrate incubated for 5 mins by BRET assay. The class given is functional, cell-based, HEK293.
In series [4] the target is T1, Apelin receptor. Briefly: Agonist activity at human APJ receptor expressed in HEK293 cells co-expressing Rlucll-beta-arrestin2 assessed as induction of beta-arrestin2 recruitment to receptor incubated for 30 mins by BRET assay. Type of series: functional, cell-based. Background: Arrestin recruitment assays detect the binding of arrestin to an activated receptor.
Series [5] is described as follows: AUCtot in Sprague-Dawley rat plasma at 3 mg/kg, iv bolus injection measured up to 240 mins by LC-MS/MS analysis. The class given is ADME, organism-based. Also noted: route intravenous, dose 3 mg/kg, time <=240. Conditions: in vivo, 4 h. The essentials: as §1
Series [6] is described as follows: Clearance in Sprague-Dawley rat plasma at 3 mg/kg, iv bolus injection measured up to 240 mins by LC-MS/MS analysis. The class given is ADME, organism-based. In outline: as §1
Series [7] concerns the target T1, Apelin receptor. Briefly: Displacement of [125I] [NIe75,Tyr77]Pyr-apelin-13 from YFP-tagged human APJ receptor expressed in HEK293 cells incubated for 1 hr by gamma counting analysis. Type of series: cell-based. Background: Loss of bound radioactivity is the signal in a displacement assay; it reports binding, not function.
Series [8] has as its target Angiotensin-converting enzyme 2 (Rattus norvegicus, UniProt Q5EGZ1). In words: Stability of the compound assessed as recombinant rat ACE2-mediated degradation measured up to 24 hrs by UPLC-MS analysis. The class given is ADME. In outline: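 Recombinant rat ACE2 at 20 nM final in 100 mM Tris-HCl, 100 mM NaCl, 10 μM ZnCl2, pH 7.4. Peptide at 50 μM final with N,N-dimethylbenzamide internal standard, incubated 1, 2 and 24 h at 37 °C with shaking. Reaction stopped with EDTA; blank used pre-inactivated enzyme. Remaining peptide measured by UPLC-MS in SIM mode, oxidized forms summed; n = 3.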

Series [9] is described as follows: Stability in Sprague-Dawley rat plasma assessed as half life measured up to 24 hrs by UPLC-MS analysis. Type of series: ADME, cell-free. In outline:
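Peptide (6 μL of 1 mM aqueous solution) incubated with 27 μL male Sprague-Dawley rat plasma at 37 °C. Time points 0, 1, 2, 4, 7, 24 h, or 0–120 min for labile peptides. Reaction quenched with acetonitrile-ethanol containing N,N-dimethylbenzamide internal standard, filtered, then UPLC-MS. t1/2 from one-phase exponential decay; at least three experiments.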

The test system of series [10] is Rattus norvegicus. In words: Effect on mean arterial blood pressure in Sprague-Dawley rat at 65 nmol/kg, iv bolus injection measured after 1 min. The class given is functional, organism-based. In outline: (§2)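 Male Sprague-Dawley rats (250−300 g) under ketamine/xylazine (87/13 mg/kg i.m.) on a thermostatic pad. Mean arterial pressure recorded through a right carotid catheter. Saline vehicle bolus given, then 5 min later the peptide i.v. at 19.6 nmol/kg (n = 5) or 65 nmol/kg.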

In series [11] the target is T2, Apelin receptor (Homo sapiens) (UniProt P35414).
T2 sequence (whole entry): T1 sequence (P35414 whole entry)
In words: Agonist activity at human APJ receptor expressed in HEK293 cells co-expressing Rlucll-beta-arrestin2 assessed as induction of beta-arrestin2 recruitment to receptor incubated for 30 mins by BRET assay relative to control. Type of series: functional, cell-based. The essentials:
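HEK293 cells transiently transfected with PEI, carrying hAPJ-GFP10 and RlucII-β-arrestin2. Cells replated at 50 000/well after 24 h, washed, and placed in HBSS. Ligand given at 10⁻⁵ to 10⁻¹¹ M for 30 min at room temperature. 5 μM coelenterazine 400A added, BRET² ratio GFP10/RlucII read. EC50 from dose-response fit; three experiments, each in triplicate.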

Series [12] has as its system Rattus norvegicus. In words: Hypotensive effect in Sprague-Dawley rat assessed as drop in mean arterial blood pressure at 19.6 nmol/kg, iv bolus injection measured after 1 min. The class given is functional. In outline: as §2
Series [13] addresses T2, Apelin receptor (Homo sapiens). Briefly: Agonist activity at human APJ receptor expressed in HEK293T cells co-expressing PDZ-Rho-Gef-RLucll and rGFP-CAAX assessed as induction of recruitment of Galpha12 to cell membrane using coelenterazine luciferase substrate incubated for 5 mins by BRET assay relative to control. Type of series: functional, cell-based. The settings on record: HEK293, filed as partial agonist. The essentials: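 HEK293T cells (35 000/well) transiently transfected with PEI 48 h before assay, carrying hAPJ, Gα12, Gβ1, Gγ1 and the ebBRET pair PDZ-RhoGEF-RLucII / rGFP-CAAX. Ligand stimulation for 5 min. Curves fitted as normalized variable-slope dose-response with Hill slope shared; eight experiments, each singly.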

Angiotensin-converting enzyme 2, sequence (Q5EGZ1 whole entry): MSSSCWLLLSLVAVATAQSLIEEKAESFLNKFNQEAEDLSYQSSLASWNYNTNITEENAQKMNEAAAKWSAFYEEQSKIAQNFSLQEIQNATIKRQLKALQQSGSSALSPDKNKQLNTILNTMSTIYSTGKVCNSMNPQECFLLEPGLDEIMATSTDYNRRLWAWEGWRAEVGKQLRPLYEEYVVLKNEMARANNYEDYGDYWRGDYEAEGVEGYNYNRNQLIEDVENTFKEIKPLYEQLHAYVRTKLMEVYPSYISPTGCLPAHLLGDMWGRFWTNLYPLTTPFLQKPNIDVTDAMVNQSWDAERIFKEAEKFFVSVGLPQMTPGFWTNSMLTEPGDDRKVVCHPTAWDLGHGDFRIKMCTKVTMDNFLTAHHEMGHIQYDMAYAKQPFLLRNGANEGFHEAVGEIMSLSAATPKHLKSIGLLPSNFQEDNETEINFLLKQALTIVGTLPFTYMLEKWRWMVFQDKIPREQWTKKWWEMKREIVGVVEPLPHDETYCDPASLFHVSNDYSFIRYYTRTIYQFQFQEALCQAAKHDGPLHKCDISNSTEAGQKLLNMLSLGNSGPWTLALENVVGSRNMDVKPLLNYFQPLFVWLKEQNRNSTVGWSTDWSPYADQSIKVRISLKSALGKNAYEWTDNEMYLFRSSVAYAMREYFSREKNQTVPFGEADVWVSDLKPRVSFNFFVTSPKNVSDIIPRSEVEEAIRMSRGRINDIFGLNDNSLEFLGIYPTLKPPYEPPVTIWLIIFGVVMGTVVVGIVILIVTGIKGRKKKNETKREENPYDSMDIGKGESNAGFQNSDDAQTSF

The term EC50 denotes the concentration at which the effect is half-maximal. One may read the half-life as the time in which the quantity being followed falls by half. What is called AUC is concentration integrated over time. Lower therefore signals low exposure. By clearance is commonly meant the rate of elimination divided by the concentration. The term Ki denotes a measure of affinity in units of concentration, obtained from inhibition or displacement. The low end stands for higher affinity, the high end for lower affinity. As for `CCCC[C@H](NC(=O)[C@@H]1CCCN1C(=O)CNC(=O)[C@H](CCCCN)NC(=O)[C@H](Cc1cnc[nH]1)NC(=O)[C@H](CO)NC(=O)[C@H](CC(C)C)NC(=O)[C@H](CCCNC(=N)N)NC(=O)[C@@H]1CCCN1C(=O)[C@H](CCCNC(=N)N)NC(=O)[C@@H]1CCC(=O)N1)C(=O)N[C@H]1Cc2c([nH]c3ccccc23)CN([C@@H](Cc2ccccc2)C(=O)O)C1=O`, the half-maximal effective concentration (EC50) in series [1] (hek293) was 2.5 nM; in [3] (hek293), 11 nM; in [4] (hek293), 25 nM. The half-life in series [2] was 20 min; in series [9] it was 348 min. The compound further showed an AUC in series [5] of 0.13 mg·min/mL. In series [6], this compound registered a clearance of 1.38 L/h/kg. In series [7] (hek293), this compound showed a Ki of 0.08 nM. In addition, in [8], the Stabilty result is “Stable”.
Take `CCCC[C@H](NC(=O)[C@@H]1CCCN1C(=O)CNC(=O)[C@H](CCCCN)NC(=O)[C@H](Cc1cnc[nH]1)NC(=O)[C@H](CO)NC(=O)[C@H](CC(C)C)NC(=O)[C@H](CCCNC(=N)N)NC(=O)[C@@H]1CCCN1C(=O)[C@H](CCCNC(=N)N)NC(=O)[C@@H]1CCC(=O)N1)C(=O)N[C@@H](Cc1cccc2ccccc12)C(=O)NC(Cc1ccccc1)(Cc1ccccc1)C(=O)O` (HELM PEPTIDE1{[Glp].R.P.R.L.S.H.K.G.P.[Nle].[O=C([C@H](Cc1cccc2ccccc12)N[*:1])[*:2]].[O=C(O)C(Cc1ccccc1)(Cc1ccccc1)N[*:1]]}$$$$V2.0): the EC50 in [1] stood at 3.8 nM; in [3], 2.8 nM; in [4], 36 nM. For the same compound, the half-life in [2] is 26 min; in series [9], 438 min. The compound also came in with an AUC in series [5] of 0.12 mg·min/mL. Besides, in [6], the clearance came to 1.62 L/h/kg. The compound also returned a Ki in series [7] of 0.08 nM. For the same compound, the Stabilty entry in series [8] is “Stable”.
Usually Emax stands for the greatest response seen or fitted, relative to the assay's reference. Consider `CCCC[C@H](NC(=O)[C@@H]1CCCN1C(=O)CNC(=O)[C@H](CCCCN)NC(=O)[C@H](Cc1cnc[nH]1)NC(=O)[C@H](CO)NC(=O)[C@H](CC(C)C)NC(=O)[C@H](CCCNC(=N)N)NC(=O)[C@@H]1CCCN1C(=O)[C@H](CCCNC(=N)N)NC(=O)[C@@H]1CCC(=O)N1)C(=O)N1CCC[C@H]1C(=O)N[C@H](Cc1cc(C2CCCC2)c(OCc2ccccc2)c(C2CCCC2)c1)C(=O)O`, for which the values for the EC50 in series [1], in series [3] and in [4] were 22 nM, 141 nM and 367 nM, respectively. Also, in series [10], the result was inactive. In addition, in series [11], the Emax worked out at 53%. Further, in series [7], the Ki is 13 nM.
`CCCC[C@H](NC(=O)[C@@H]1CCCN1C(=O)CNC(=O)[C@H](CCCCN)NC(=O)[C@H](Cc1cnc[nH]1)NC(=O)[C@H](CO)NC(=O)[C@H](CC(C)C)NC(=O)[C@H](CCCNC(=N)N)NC(=O)[C@@H]1CCCN1C(=O)[C@H](CCCNC(=N)N)NC(=O)[C@@H]1CCC(=O)N1)C(=O)N1CCC[C@H]1C(=O)N[C@](C)(Cc1ccc(OCc2ccccc2)cc1)C(=O)O`: the EC50 in series [1] is 2.7 nM; in series [3], 4.4 nM; in series [4] it was 30 nM. Besides, in series [12], the Activity was 30 mmHg. Moreover, the maximum response (Emax) in [13] stood at 46%. Further, in [9], the half-life was 54 min.
